Test [1] relates to MCF7. As to the kind of experiment: Cytotoxicity against human MCF7 cells at 0.64 ug/ml after 24 hrs by MTT assay. In kind it is functional. The essentials:
(§1)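 MCF-7 cells grown in DMEM with 1 mM pyruvate, 10 µg/mL insulin, 10% FBS and penicillin/streptomycin at 37 °C, 5% CO2. Exposed 24 h to 0.64–80 µg/mL (DMSO stocks diluted in medium). MTT added, A540 measured. Percent viability relative to untreated cells; IC50 derived. Three experiments with four wells per concentration.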
For orientation: Formazan colour is commonly taken as a measure of viable cells.

The subject of test [2] is HT-29. As to the kind of experiment: Inhibition of DNA synthesis in human HT-29 cells after 48 hrs by BrdU incorporation assay. In kind it is functional, cell-based. The essentials:
(§2)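 HT-29 cells (McCoy's 5A, 10% FBS) seeded at 1 × 10^3 cells/mL. Exposed to three concentrations for 24 h and 48 h at 37 °C, with DMSO solvent control. BrdU label for 2 h, then fixation and anti-BrdU-POD for 90 min. Substrate colour read at 492 nm with blank subtracted. Triplicate wells, three experiments.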

The test system of test [3] is HT-29. Description: Cytotoxicity against human HT-29 cells at 0.64 ug/ml after 24 hrs by MTT assay. The test is classed as functional. The essentials: (§3)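 HT-29 cells grown in McCoy's 5A with 10% FBS and penicillin/streptomycin at 37 °C, 5% CO2. Treated 24 h with 0.64, 1.6, 6.4, 16, 32 or 80 µg/mL (DMSO stock diluted in medium). MTT added, absorbance read at 540 nm. Viability taken relative to untreated control (100%); IC50 calculated. Four wells per concentration, three repeat experiments.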

Test [4] concerns HT-29. Description: Cytotoxicity against human HT-29 cells at 6.4 ug/ml after 24 hrs by MTT assay. In kind it is functional. An outline of the steps: as §3
Test [5] concerns MCF7. Description: Inhibition of DNA synthesis in human MCF7 cells by BrdU incorporation assay. The test is classed as functional, cell-based. The note with it: TDE = time-dependent effect. An outline of the steps:
(§4)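 MCF-7 cells (DMEM, pyruvate, insulin, 10% FBS) seeded at 1 × 10^3 cells/mL. Treated at three concentrations for 24 h or 48 h at 37 °C against DMSO control. Labelled with BrdU for 2 h, fixed, then anti-BrdU-POD for 90 min. Colorimetric substrate read at 492 nm after blank subtraction. Triplicate wells, repeated three times.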
Background: Dividing cells build labelled thymidine or BrdU into new DNA.

Test [6] has as its system HT-29. Description: Cytotoxicity against human HT-29 cells at 32 ug/ml after 24 hrs by MTT assay. In kind it is functional. An outline of the steps: as §3
For test [7], the system named is HT-29. Description: Cytotoxicity against human HT-29 cells at 16 ug/ml after 24 hrs by MTT assay. In kind it is functional. An outline of the steps: as §3
The test system of test [8] is HT-29. As to the kind of experiment: Inhibition of DNA synthesis in human HT-29 cells by BrdU incorporation assay. The test is classed as functional, cell-based. Conditions: TDE = time-dependent effect. An outline of the steps: as §2
Test [9] deals with MCF7. As to the kind of experiment: Cytotoxicity against human MCF7 cells at 80 ug/ml after 24 hrs by MTT assay. In kind it is functional. The essentials: as §1
Test [10] concerns MCF7. Description: Cytotoxicity against human MCF7 cells at 16 ug/ml after 24 hrs by MTT assay. In kind it is functional. An outline of the steps: as §1
Test [11] relates to MCF7. As to the kind of experiment: Cytotoxicity against human MCF7 cells at 1.6 ug/ml after 24 hrs by MTT assay. The test is classed as functional. The essentials: as §1
The test system of test [12] is MCF7. Description: Inhibition of DNA synthesis in human MCF7 cells after 48 hrs by BrdU incorporation assay. The test is classed as functional, cell-based. The essentials:
as §4

The test system of test [13] is HT-29. As to the kind of experiment: Cytotoxicity against human HT-29 cells at 1.6 ug/ml after 24 hrs by MTT assay. In kind it is functional. The essentials:
as §3

For test [14], the system named is HT-29. Description: Cytotoxicity against human HT-29 cells after 24 hrs by MTT assay. In kind it is functional, cell-based. Conditions: HT-29, 24 h. An outline of the steps: as §3
Test [15] concerns MCF7. Description: Cytotoxicity against human MCF7 cells after 24 hrs by MTT assay. In kind it is functional, cell-based. Conditions: MCF7, 24 h. An outline of the steps: as §1
In test [16] the test system is MCF7. As to the kind of experiment: Cytotoxicity against human MCF7 cells at 6.4 ug/ml after 24 hrs by MTT assay. The test is classed as functional. The essentials:
as §1

Test [17] relates to MCF7. As to the kind of experiment: Cytotoxicity against human MCF7 cells at 32 ug/ml after 24 hrs by MTT assay. In kind it is functional. The essentials:
as §1

The test system of test [18] is HT-29. Description: Induction of apoptosis in human HT-29 cells assessed as DNA fragmentation after 24 hrs by gel electrophoresis.
Test [19] relates to HT-29. Description: Cytotoxicity against human HT-29 cells at 80 ug/ml after 24 hrs by MTT assay. The test is classed as functional. An outline of the steps: as §3

SMILES strings stand for the structures. Values after ≈ are worked out from the molar mass of the structure shown. Active and inactive are the calls of the source. The rule behind the calls is not given here.

In general, IC50 refers to the concentration at which inhibition is half-maximal. Low values mean higher potency, high ones lower potency. As for `Cn1c(-c2ccc(NC(=O)CSc3nc4ccccc4o3)cc2)nc(-c2ccccc2)c1-c1ccccc1`, the Activity in the test on MCF7 [1] stood at 18.7%; in the test on HT-29 [3] it was 24.8%; with HT-29 [4], 44.9%; in the test with HT-29 [6], 79.3%; in the test with HT-29 [7] it was 56.2%; with MCF7 [9], 76.3%. Also, the Activity turned out to be 56% with MCF7 [10]; 27.4% in the test with MCF7 [11]; 41% in the test with HT-29 [13]; 42.3% with MCF7 [16]; 71.5% with MCF7 [17]; 81.5% in the test with HT-29 [19]. For the same compound, the inhibition result was “Dose-dependent effect” in the test on HT-29 [2], “tde” with MCF7 [5], “tde” with HT-29 [8] and “Dose-dependent effect” with MCF7 [12]. The IC50 in the test on HT-29 [14] came out at 11 µg/mL (≈ 21.3 µM); in the test on MCF7 [15], 11.2 µg/mL (≈ 21.7 µM). The result in the test on HT-29 [18] was inactive.

As for `Cc1nnc(SCC(=O)Nc2ccc(-c3nc(-c4ccccc4)c(-c4ccccc4)n3C)cc2)s1`, the Activity in the test with MCF7 [1] is 35.1%; in the test on HT-29 [3], 34.8%; with HT-29 [4] it was 73%; in the test with HT-29 [6], 87.1%; in the test with HT-29 [7], 83.3%; with MCF7 [9] it was 85.2%. Besides, the Activity in the test with MCF7 [10] is reported as 74.9%; in the test with MCF7 [11], 37.5%; in the test with HT-29 [13], 39.9%; with MCF7 [16], 67.8%; in the test with MCF7 [17] it was 83.4%; with HT-29 [19], 90.5%. Moreover, the inhibition result with HT-29 [2] is “Dose-dependent effect”; in the test with MCF7 [5], “tde”; with HT-29 [8], “tde”; in the test on MCF7 [12], “Dose-dependent effect”. The IC50 in the test on HT-29 [14] came out at 2.7 µg/mL (≈ 5.43 µM); in the test with MCF7 [15], 3.2 µg/mL (≈ 6.43 µM). For the same compound, the outcome with HT-29 [18] was Active.

On to `Cn1nnnc1SCC(=O)Nc1ccc(-c2nc(-c3ccccc3)c(-c3ccccc3)n2C)cc1`, for which the Activity in the test with MCF7 [1] is 21.9%; in the test with HT-29 [3], 38%; in the test with HT-29 [4] it was 60.6%; in the test with HT-29 [6], 84%; with HT-29 [7], 72.5%; with MCF7 [9], 77.7%. Moreover, the Activity came out at 63.7% in the test with MCF7 [10]; 34.3% in the test with MCF7 [11]; 49.8% in the test on HT-29 [13]; 55.9% in the test with MCF7 [16]; 77.5% in the test with MCF7 [17]; 89% in the test with HT-29 [19]. For the same compound, the inhibition entry in the test on HT-29 [2] is “Dose-dependent effect”; with MCF7 [5] it was “tde”; in the test with HT-29 [8], “tde”; with MCF7 [12] it was “Dose-dependent effect”. For the same compound, the 50% inhibitory concentration (IC50) with HT-29 [14] is 1.6 µg/mL (≈ 3.32 µM); in the test on MCF7 [15] it was 4.5 µg/mL (≈ 9.34 µM). Besides, the outcome in the test with HT-29 [18] was Active.

For the origin of these results see ChEMBL document CHEMBL1208663, “Synthesis of 2-substituted-N-[4-(1-methyl-4,5-diphenyl-1H-imidazole-2-yl)phenyl]acetamide derivatives and evaluation of their anticancer activity” (Eur J Med Chem, 2010).
